The subject of data set [1] is HEK293. As to the kind of experiment: Binding affinity to human GFP-tagged NPC1L1 L1072T/L1168I mutant expressed in HEK293 cells assessed as localization to endoplasmic reticulum and plasma membrane at 10 uM after 24 hrs by fluorescence microscopic analysis. In kind it is cell-based. Put shortly: (§1)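 HEK293 cells stably expressing NPC1L1-GFP mutant from a CMV promoter, kept under G418 (0.4 mg/mL). Seeded at 6,000 cells/well on poly-lysine-coated glass in DMEM with 1% FBS. Dosed next day in 0.1% DMSO final for 24 h, then fixed in 3.7% formaldehyde and imaged at ×100. Each cell in 25 images scored ER 0 to PM 1; mean reported as % plasma membrane localization.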

The subject of data set [2] is HEK293. As to the kind of experiment: Binding affinity to human GFP-tagged NTD-deleted NPC1L1 L1072T/L1168I mutant expressed in HEK293 cells assessed as localization to plasma membrane at 10 uM after 24 hrs by fluorescence microscopic analysis. It is filed as cell-based. Put shortly:
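HEK293 cells stably expressing the GFP-tagged NTD-deleted mutant were treated for 24 h with 0.1% final DMSO, then fixed in 3.7% formaldehyde. Cells were imaged at ×100 and scored from ER (0) to PM (1) over 25 images, reported as % plasma membrane localization.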

Data set [3] has as its target T1, NPC intracellular cholesterol transporter 1 (Homo sapiens) (UniProt O15118).
T1 sequence (whole entry): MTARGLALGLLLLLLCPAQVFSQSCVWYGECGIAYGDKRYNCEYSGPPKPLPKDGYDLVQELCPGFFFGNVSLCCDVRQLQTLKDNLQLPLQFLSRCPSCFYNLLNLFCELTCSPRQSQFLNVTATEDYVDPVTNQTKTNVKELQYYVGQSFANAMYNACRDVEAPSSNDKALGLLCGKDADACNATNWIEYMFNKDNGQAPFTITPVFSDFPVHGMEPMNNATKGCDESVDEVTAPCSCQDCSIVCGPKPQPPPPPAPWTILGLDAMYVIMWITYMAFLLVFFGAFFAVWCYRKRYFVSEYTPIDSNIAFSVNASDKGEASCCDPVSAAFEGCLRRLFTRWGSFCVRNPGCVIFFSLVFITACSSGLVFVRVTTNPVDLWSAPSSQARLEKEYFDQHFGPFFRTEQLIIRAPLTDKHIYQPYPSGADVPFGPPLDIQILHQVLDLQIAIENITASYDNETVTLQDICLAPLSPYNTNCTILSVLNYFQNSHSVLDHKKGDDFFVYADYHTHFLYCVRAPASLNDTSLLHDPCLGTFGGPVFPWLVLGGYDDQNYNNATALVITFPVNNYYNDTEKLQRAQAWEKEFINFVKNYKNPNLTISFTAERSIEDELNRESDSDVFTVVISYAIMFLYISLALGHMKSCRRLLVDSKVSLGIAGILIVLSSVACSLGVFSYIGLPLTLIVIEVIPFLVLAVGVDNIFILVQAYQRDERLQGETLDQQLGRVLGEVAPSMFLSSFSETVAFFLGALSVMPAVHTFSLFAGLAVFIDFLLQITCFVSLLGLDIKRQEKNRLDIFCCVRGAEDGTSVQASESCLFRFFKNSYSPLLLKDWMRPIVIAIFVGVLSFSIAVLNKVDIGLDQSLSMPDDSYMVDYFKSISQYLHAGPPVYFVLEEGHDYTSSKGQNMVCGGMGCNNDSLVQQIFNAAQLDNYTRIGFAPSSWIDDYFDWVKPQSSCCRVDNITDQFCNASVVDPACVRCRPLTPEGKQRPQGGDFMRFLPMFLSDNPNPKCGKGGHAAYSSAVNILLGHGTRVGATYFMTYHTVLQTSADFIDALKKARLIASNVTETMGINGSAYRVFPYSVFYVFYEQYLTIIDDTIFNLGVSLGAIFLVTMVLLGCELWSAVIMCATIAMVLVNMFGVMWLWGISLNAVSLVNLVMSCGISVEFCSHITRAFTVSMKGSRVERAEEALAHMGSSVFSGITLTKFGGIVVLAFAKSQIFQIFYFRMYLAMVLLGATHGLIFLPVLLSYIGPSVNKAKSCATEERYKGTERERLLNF
As to the kind of experiment: (§2) Binding affinity to NPC1 (unknown origin).

In data set [4] the test system is HEK293. The data set can be described thus: Binding affinity to human GFP-tagged NPC1L1 L1072T/L1168I mutant expressed in HEK293 cells assessed as localization to endoplasmic reticulum and plasma membrane at 3 uM after 24 hrs by fluorescence microscopic analysis. In kind it is cell-based. Put shortly: as §1
For data set [5], the system named is HEK293. The data set can be described thus: Binding affinity to human GFP-tagged NPC1L1 L1072T/L1168I mutant expressed in HEK293 cells assessed as protein stabilization after 24 hrs by fluorescence assay. In kind it is cell-based. An outline of the steps: (§3)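 Stable HEK293 lines were grown to 70% confluency in phenol red-free medium in 12-well plates and exposed to vehicle or compound for 24 h. Supernatant GFP fluorescence was read and normalized to BCA total protein, n = 3.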

Data set [6] deals with HEK293. As to the kind of experiment: Binding affinity to human GFP-tagged NTD-deleted NPC1L1 L1072T/L1168I mutant expressed in HEK293 cells assessed as protein stabilization after 24 hrs by fluorescence assay. In kind it is cell-based. An outline of the steps: as §3
Data set [7] concerns the target T2, NPC intracellular cholesterol transporter 1 (Homo sapiens, UniProt O15118).
T2 sequence (O15118 whole entry): T1 sequence (whole entry)
The description is as §2.

A short description of data set [8]: Binding affinity to human GFP-tagged NTD-deleted NPC1L1 L1072T/L1168I mutant expressed in HEK293 cells assessed as localization to plasma membrane after 24 hrs by fluorescence microscopic analysis. It is filed as cell-based. An outline of the steps: (§4)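 HEK293 cells stably expressing the GFP-tagged construct (G418 0.4 mg/mL) were seeded at 6,000 cells/well in DMEM with 1% FBS on poly-lysine-coated glass. On day 2 they were treated for 24 h, final DMSO 0.1%. Cells were fixed in 3.7% formaldehyde and imaged at ×100. Across 25 images, cells were scored ER 0 to PM 1 and averaged as % plasma membrane localization. EC50 was taken from this score.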

For the next data set, the species on record is Homo sapiens. As to the kind of experiment: Selectivity ratio of EC50 for NPC1 (unknown origin) to EC50 for human GFP-tagged NPC1L1 L1072T/L1168I mutant.
A short description of data set [9]: Binding affinity to human GFP-tagged NPC1L1 L1072T/L1168I mutant expressed in HEK293 cells assessed as localization to endoplasmic reticulum and plasma membrane after 24 hrs by fluorescence microscopic analysis. The conditions noted are these: read-out: EC50. It is filed as cell-based. Put shortly:
as §4

In data set [10] the test system is HEK293. As to the kind of experiment: Competitive binding affinity to human GFP-tagged NPC1L1 L1072T/L1168I mutant expressed in HEK293 cells assessed as localization to endoplasmic reticulum and plasma membrane at 0.01 to 10 uM after 24 hrs by fluorescence microscopic analysis in presence of N,N-(Dimethyl)-delta(5)-cholenamid-3beta-yl N,N-bis(2-hydroxyethyl)carbamate. In kind it is cell-based.

For data set [11], the system named is HEK293. The data set can be described thus: Cytotoxicity against HEK293 cells transfected with human GFP-tagged NPC1L1 L1072T/L1168I mutant. In kind it is cell-based.

This is an account of results in ChEMBL document CHEMBL2417499, “Structure-activity relationship studies of Niemann-Pick type C1-like 1 (NPC1L1) ligands identified by screening assay monitoring pharmacological chaperone effect” (Bioorg Med Chem, 2013).

Active and inactive are the calls of the source. The calls are words filed in the database; no cut-off is given here.

On to `CCCCN(CCCC)C(=O)O[C@H]1CC[C@@]2(C)C(=CC[C@H]3[C@@H]4CC[C@H]([C@H](C)CCC(=O)N(C)C)[C@@]4(C)CC[C@@H]32)C1`, for which the outcome in the data set on HEK293 [1] and with HEK293 [2] was inactive.
In the case of `CC(C)CCC[C@@H](C)[C@H]1CC[C@H]2[C@@H]3C[C@@H](O)[C@@]4(O)C[C@@H](O)CC[C@]4(C)[C@H]3CC[C@]12C`, the result in data set [3] was Active. The outcome with HEK293 [4] was inactive.
By EC50 is commonly meant the concentration giving half of the maximal effect. For the molecule `C[C@H](CCC(=O)N(C)C)[C@H]1CC[C@H]2[C@@H]3CC=C4C[C@@H](OC(=O)N(CCO)CCO)CC[C@]4(C)[C@H]3CC[C@]12C`, in the data set with HEK293 [5], the Activity result was “Dose-dependent effect”. In addition, in the data set with HEK293 [6], the outcome was Active. Further, the EC50 in [7] is 1.6 µM; in data set [8], 1.7 µM; in [9] it was 0.65 µM. Also, in the data set filed under Homo sapiens, the Ratio EC50 came out at 2.5.
Take `O=C1[C@H](CC[C@H](O)c2ccc(F)cc2)[C@@H](c2ccc(O)cc2)N1c1ccc(F)cc1`: the result in the data set with HEK293 [1] and with HEK293 [10] was inactive.
On to `CCCN(CCC)C(=O)CC[C@@H](C)[C@H]1CC[C@H]2[C@@H]3CC=C4C[C@@H](O)CC[C@]4(C)[C@H]3CC[C@]12C`, for which the Activity result in the data set with HEK293 [11] is recorded as “Toxic”.
